# Source: ChEMBL document CHEMBL1255303, “In vitro and in vivo antifungal activities of T-2307, a novel arylamidine” (2008)
# Legend:
# Assay type in all cases: functional
# Aspergillus terreus = experiment: Antifungal activity against Aspergillus terreus NBRC 33026 after 48 hrs by broth microdilution method; settings: NBRC 33026, 48 h
# In short: (§1)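 CLSI M27-A2 (yeasts) / M38-A (moulds) broth microdilution in RPMI 1640 buffered to pH 7.0 with 0.165 M MOPS. Malassezia furfur got the same medium supplemented with glucose, bile salts, glycerol, glycerol monostearate and Tween 20. Final inoculum 0.65 × 10^3–2.5 × 10^3 CFU/ml for yeasts and 0.87 × 10^4–3.8 × 10^4 CFU/ml for filamentous fungi. Incubation at 35°C except M. racemosus and F. solani, which were held at 30°C.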
# Lichtheimia corymbifera = experiment: Antifungal activity against Absidia corymbifera NBRC 4009 after 24 hrs by broth microdilution method; settings: NBRC 4009, 24 h; in short: as §1
# [1] = system: Meyerozyma guilliermondii; experiment: Antifungal activity against Candida guilliermondii clinical isolates after 48 hrs by broth microdilution method
# In short: (§2)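 Clinical isolates from Japanese hospitals or culture collections were tested by broth microdilution in RPMI 1640-MOPS. Inoculum was 0.57 × 10^3–2.5 × 10^3 CFU/ml for yeasts and 0.4 × 10^4–3.3 × 10^4 CFU/ml for filamentous fungi. Incubation was at 35°C for about 48 h, or 72 h where footnoted. Results were summarised as MIC range, MIC50 and MIC90.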
# Candida albicans [2] = experiment: Antifungal activity against Candida albicans ATCC 64124 after 47 hrs by broth microdilution method; settings: ATCC 64124, 47 h
# In short: (§3)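 Fluconazole-resistant or susceptible-dose-dependent ATCC C. albicans strains were tested by CLSI M27-A2 broth microdilution in RPMI 1640–0.165 M MOPS, pH 7.0, with a final inoculum of 1.1–1.5 × 10^3 CFU/ml at 35°C for about 47 h. MIC was the lowest concentration with a prominent (~50%) turbidity decrease relative to growth control; amphotericin B was read at complete inhibition.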
# Candida albicans [3] = experiment: Antifungal activity against Candida albicans ATCC 90028 after 48 hrs by broth microdilution method; settings: ATCC 90028, 48 h; in short: as §1
# Aspergillus fumigatus [4] = experiment: Antifungal activity against Aspergillus fumigatus ATCC 16424 after 48 hrs by broth microdilution method; settings: ATCC 16424, 48 h
# In short: (§4)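 CLSI M27-A2 (yeasts) or M38-A (A. fumigatus) broth microdilution in RPMI 1640 buffered to pH 7.0 with 0.165 M MOPS. Final inocula were 0.65–2.5 × 10^3 CFU/ml for yeasts and 0.87–3.8 × 10^4 CFU/ml for filamentous fungi. Incubation was at 35°C for about 48 h (72 h for C. neoformans). MIC was the lowest concentration giving a prominent (~50%) turbidity drop versus growth control; amphotericin B required complete inhibition.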
# Candida tropicalis [5] = experiment: Antifungal activity against Candida tropicalis clinical isolates after 48 hrs by broth microdilution method; in short: as §2
# Mucor racemosus = experiment: Antifungal activity against Mucor racemosus NBRC5403 after 24 hrs by broth microdilution method; settings: NBRC5403, 24 h
# Candida parapsilosis [6] = experiment: Antifungal activity against Candida parapsilosis clinical isolates after 48 hrs by broth microdilution method; settings: Lodderomyces parapsilosis
# In short: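 Japanese hospital Candida isolates were tested by CLSI M27-A2 broth microdilution in RPMI 1640–MOPS, pH 7.0, with inocula of 0.57–2.5 × 10^3 CFU/ml at 35°C for about 48 h. Inocula came from 24-h potato dextrose agar cultures. MIC was the lowest concentration with about 50% turbidity reduction versus growth control (complete inhibition for amphotericin B). Range, MIC50 and MIC90 were reported.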
# Cryptococcus neoformans [7] = experiment: Antifungal activity against Cryptococcus neoformans TIMM 0354 after 72 hrs by broth microdilution method; settings: TIMM 0354, 72 h; in short: as §4
# Candida albicans [8] = experiment: Antifungal activity against Candida albicans clinical isolates after 48 hrs by broth microdilution method; in short: as §2
# Cryptococcus neoformans [9] = experiment: Antifungal activity against Cryptococcus neoformans clinical isolates after 72 hrs by broth microdilution method; in short: as §2
# Scedosporium boydii = experiment: Antifungal activity against Pseudallescheria boydii NBRC 32229 after 72 hrs by broth microdilution method; settings: NBRC 32229, 72 h; in short: as §1
# Candida albicans [10] = experiment: Antifungal activity against Candida albicans ATCC MYA-1003 after 47 hrs by broth microdilution method; settings: ATCC MYA-1003, 47 h; in short: as §3
# Fusarium solani = experiment: Antifungal activity against Fusarium solani IFO 31093 after 48 hrs by broth microdilution method; settings: IFO 31093, 48 h; in short: as §1
# Cryptococcus neoformans [11] = experiment: Antifungal activity against Cryptococcus neoformans ATCC 90112 after 72 hrs by broth microdilution method; settings: ATCC 90112, 72 h; in short: as §4
# Aspergillus fumigatus [12] = experiment: Antifungal activity against Aspergillus fumigatus IFM 46895 after 48 hrs by broth microdilution method; settings: IFM 46895, 48 h; in short: as §1
# Candida albicans [13] = experiment: Antifungal activity against Candida albicans ATCC 24433 after 48 hrs by broth microdilution method; settings: ATCC 24433, 48 h; in short: as §4
# Candida tropicalis [14] = experiment: Antifungal activity against Candida tropicalis IFO 1400 after 48 hrs by broth microdilution method; settings: IFO 1400, 48 h; in short: as §1
# Saccharomyces cerevisiae = experiment: Antifungal activity against Saccharomyces cerevisiae ATCC 24657 after 48 hrs by broth microdilution method; settings: ATCC 24657, 48 h; in short: as §1
# Candida parapsilosis [15] = experiment: Antifungal activity against Candida parapsilosis NBRC 10219 after 48 hrs by broth microdilution method; settings: Lodderomyces parapsilosis, NBRC 10219, 48 h; in short: as §4
# Trichophyton rubrum = experiment: Antifungal activity against Trichophyton rubrum NBRC 5467 after 72 hrs by broth microdilution method; settings: NBRC 5467, 72 h; in short: as §1
# Pichia kudriavzevii = experiment: Antifungal activity against Candida krusei IFO 0584 after 48 hrs by broth microdilution method; settings: IFO 0584, 48 h; in short: as §1
# Nakaseomyces glabratus = experiment: Antifungal activity against Candida glabrata clinical isolates after 48 hrs by broth microdilution method; in short: as §2
# Aspergillus flavus = experiment: Antifungal activity against Aspergillus flavus NBRC 6343 after 48 hrs by broth microdilution method; settings: NBRC 6343, 48 h; in short: as §1
structure (smiles),measurement,setting,value
C[C@@H]1[C@H](O)[C@@H](C)/C=C/C=C/C=C/C=C/C=C/C=C/C=C/[C@H](O[C@@H]2O[C@H](C)[C@@H](O)[C@H](N)[C@@H]2O)C[C@@H]2O[C@](O)(C[C@@H](O)C[C@@H](O)[C@H](O)CC[C@@H](O)C[C@@H](O)CC(=O)O[C@H]1C)C[C@H](O)[C@H]2C(=O)O [AMPHOTERICIN B],MFC,Aspergillus terreus,> 64 µg/mL
same,MIC,Aspergillus terreus,2 µg/mL
same,MFC,Lichtheimia corymbifera,> 64 µg/mL
same,MIC,Lichtheimia corymbifera,2 µg/mL
same,MIC50,[1],1 µg/mL
same,MIC90,[1],1 µg/mL
same,MIC,Candida albicans [2],2 µg/mL
same,MFC,Candida albicans [3],1 µg/mL
same,MIC,Candida albicans [3],1 µg/mL
same,MFC,Aspergillus fumigatus [4],2 µg/mL
same,MIC,Aspergillus fumigatus [4],1 µg/mL
same,MIC,Candida tropicalis [5],1 µg/mL
same,MIC50,Candida tropicalis [5],1 µg/mL
same,MIC90,Candida tropicalis [5],2 µg/mL
same,MFC,Mucor racemosus,2 µg/mL
same,MIC,Mucor racemosus,1 µg/mL
same,MIC50,Candida parapsilosis [6],2 µg/mL
same,MIC90,Candida parapsilosis [6],2 µg/mL
same,MFC,Cryptococcus neoformans [7],1 µg/mL
same,MIC,Cryptococcus neoformans [7],1 µg/mL
same,MIC50,Candida albicans [8],2 µg/mL
same,MIC90,Candida albicans [8],2 µg/mL
same,MIC,Cryptococcus neoformans [9],1 µg/mL
same,MIC50,Cryptococcus neoformans [9],1 µg/mL
same,MIC90,Cryptococcus neoformans [9],1 µg/mL
same,MFC,Scedosporium boydii,> 64 µg/mL
same,MIC,Scedosporium boydii,> 64 µg/mL
same,MIC,Candida albicans [10],2 µg/mL
same,MFC,Fusarium solani,2 µg/mL
same,MIC,Fusarium solani,2 µg/mL
same,MFC,Cryptococcus neoformans [11],1 µg/mL
same,MIC,Cryptococcus neoformans [11],1 µg/mL
same,MFC,Aspergillus fumigatus [12],2 µg/mL
same,MIC,Aspergillus fumigatus [12],2 µg/mL
same,MFC,Candida albicans [13],1 µg/mL
same,MIC,Candida albicans [13],1 µg/mL
same,MFC,Candida tropicalis [14],1 µg/mL
same,MIC,Candida tropicalis [14],1 µg/mL
same,MFC,Saccharomyces cerevisiae,2 µg/mL
same,MIC,Saccharomyces cerevisiae,1 µg/mL
same,MFC,Candida parapsilosis [15],1 µg/mL
same,MIC,Candida parapsilosis [15],1 µg/mL
same,MFC,Trichophyton rubrum,1 µg/mL
same,MIC,Trichophyton rubrum,1 µg/mL
same,MFC,Pichia kudriavzevii,2 µg/mL
same,MIC,Pichia kudriavzevii,2 µg/mL
same,MIC,Nakaseomyces glabratus,1 µg/mL
same,MIC50,Nakaseomyces glabratus,1 µg/mL
same,MIC90,Nakaseomyces glabratus,2 µg/mL
same,MFC,Aspergillus flavus,2 µg/mL
same,MIC,Aspergillus flavus,2 µg/mL
C[C@@H](c1ncncc1F)[C@](O)(Cn1cncn1)c1ccc(F)cc1F [VORICONAZOLE],MFC,Aspergillus terreus,32 µg/mL
same,MIC,Aspergillus terreus,0.5 µg/mL
same,MFC,Lichtheimia corymbifera,> 64 µg/mL
same,MIC,Lichtheimia corymbifera,32 µg/mL
same,MIC50,[1],0.0625 µg/mL
same,MIC90,[1],0.125 µg/mL
same,MIC,Candida albicans [2],16 µg/mL
same,MFC,Candida albicans [3],> 64 µg/mL
same,MIC,Candida albicans [3],0.0039 µg/mL
same,MFC,Aspergillus fumigatus [4],32 µg/mL
same,MIC,Aspergillus fumigatus [4],0.25 µg/mL
same,MIC50,Candida tropicalis [5],0.0625 µg/mL
same,MIC90,Candida tropicalis [5],0.0625 µg/mL
same,MFC,Mucor racemosus,> 64 µg/mL
same,MIC,Mucor racemosus,> 64 µg/mL
same,MIC50,Candida parapsilosis [6],0.0156 µg/mL
same,MIC90,Candida parapsilosis [6],0.0313 µg/mL
same,MFC,Cryptococcus neoformans [7],> 64 µg/mL
same,MIC,Cryptococcus neoformans [7],0.0313 µg/mL
same,MIC,Candida albicans [8],0.0039 µg/mL
same,MIC50,Candida albicans [8],0.0039 µg/mL
same,MIC90,Candida albicans [8],0.0078 µg/mL
same,MIC50,Cryptococcus neoformans [9],0.0313 µg/mL
same,MIC90,Cryptococcus neoformans [9],0.0625 µg/mL
same,MFC,Scedosporium boydii,> 64 µg/mL
same,MIC,Scedosporium boydii,1 µg/mL
same,MIC,Candida albicans [10],0.5 µg/mL
same,MFC,Fusarium solani,8 µg/mL
same,MIC,Fusarium solani,8 µg/mL
same,MFC,Cryptococcus neoformans [11],> 64 µg/mL
same,MIC,Cryptococcus neoformans [11],0.0313 µg/mL
same,MFC,Aspergillus fumigatus [12],4 µg/mL
same,MIC,Aspergillus fumigatus [12],0.5 µg/mL
same,MFC,Candida albicans [13],> 64 µg/mL
same,MIC,Candida albicans [13],0.0078 µg/mL
same,MFC,Candida tropicalis [14],> 64 µg/mL
same,MIC,Candida tropicalis [14],0.0625 µg/mL
same,MFC,Saccharomyces cerevisiae,> 64 µg/mL
same,MIC,Saccharomyces cerevisiae,0.125 µg/mL
same,MFC,Candida parapsilosis [15],> 64 µg/mL
same,MIC,Candida parapsilosis [15],0.0313 µg/mL
same,MFC,Trichophyton rubrum,> 64 µg/mL
same,MIC,Trichophyton rubrum,0.0313 µg/mL
same,MFC,Pichia kudriavzevii,2 µg/mL
same,MIC,Pichia kudriavzevii,0.125 µg/mL
same,MIC50,Nakaseomyces glabratus,0.125 µg/mL
same,MIC90,Nakaseomyces glabratus,0.5 µg/mL
same,MFC,Aspergillus flavus,1 µg/mL
same,MIC,Aspergillus flavus,0.5 µg/mL
